High-throughput results deposited in PubChem by several laboratories.
ANO1 activ: activators or potentiators of mouse TMEM16A chloride channel | Q8BHY3 | HEK293 TMEM16A/YFP-H148Q/I152L, iodide quench fluorescence; stronger effect = lower value | B-score at 10 µM | 340,000 tested, 0.3% active;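 active means fluorescence-ratio B-score plate-corrected deviation score at least 3 library SD below zero, with starting fluorescence score within 5 deviations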;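 further: channel opened by trigger with iodide after compound preincubation; score built on the fluorescence ratio of max minus min over baseline; more negative score means more quench and so TMEM16A activation or potentiation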
ANO1 block: mouse TMEM16A channel inhibition, primary screen; Q8BHY3; HEK293 TMEM16A/YFP iodide influx fluorescence, ionomycin; normalized B-score (activity score, 25-100; higher = stronger inhibition) at 10 µM; 310,000 tested, 1.2% active; AID 588511;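 active means ratio plate-corrected score three or more library SD toward inhibition, starting fluorescence score within five deviations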;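 further: score derived from kinetic fluorescence span divided by baseline fluorescence per well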
DAGLB inhibitor: diacylglycerol lipase beta (human) inhibition; 340,000 tested, 0.059% active; AID 504411; Q8NCG7; inhibition, % at 5.17 µM; HEK293T DAGLB membrane lysate, EnzChek fluorogenic substrate; in the data active means inhibition above about 34%;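 further: 0% = enzyme with vehicle and 100% = wells lacking enzyme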
MT1-MMP act inh: blocks activation of human MT1-MMP; HT1080 RFP-PRO-GFP cells, GFP/RFP ratio fluorescence, overnight; percent of plate control window, DMSO zero; GFP/RFP ratio change, % at 20 µM; 360,000 tested, 0.061% active; AID 651647;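 active means GFP/RFP ratio change of at least 30% with cell ATP level not reduced by more than half and red fluorescence within 50% of control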
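Assay system: HT1080 cells carrying an RFP-PRO-GFP reporter | Dosing: Single dose of 20 µM compound, 1% DMSO final | Incubation: Cells overnight before dosing, compound overnight, 37 °C, 5% CO2 | Evaluation: GFP/RFP fluorescence ratio | Control set: DMSO and RFP-L50D-GFP cell wells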
TMEM16A reconf: TMEM16A (mouse) chloride channel inhibition, re-confirmation; shares compounds with ANO1 block; 2,300 tested, 39% active; HEK293 TMEM16A/YFP-H148Q, iodide quench fluorescence; ionomycin added to raise cell calcium; inhibition, % at 10 µM;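 active means mean duplicate percent inhibition, scaled so buffer wells are 0 and the reference blocker 100, over three buffer SD above buffer mean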
HEK293 Ca mobil: calcium mobilization counter-screen hit for TMEM16A inhibitor series; calcium response (% of ionomycin), % at 10 µM; TMEM16A/YFP HEK293, Fluo4 calcium mobilization; shares compounds with ANO1 block; AID 652231; 2,300 tested, 2% active;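 active means duplicate-averaged calcium signal over 20% of the ionomycin maximum, relative to buffer baseline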;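 further: each well's signal is peak minus trough fluorescence divided by its pre-addition baseline; 0% = buffer wells and 100% = ionomycin wells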
Parental YFP cnt: counter-screen for TMEM16A inhibitors: effect in parental YFP-HEK293 cells | shares compounds with ANO1 block | iodide YFP quench, ionomycin | YFP ratio F(max-min)/F0 at 10 µM | 2,300 tested, under 10 active;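 active means yellow fluorescent protein signal ratio exceeding the buffer control mean by over 5 SD of those controls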;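 further: ratio is mean of duplicate wells from kinetic YFP trace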
ClC-1 rat inh: selectivity of TMEM16A inhibitors: inhibition of rat ClC-1 chloride channel; shares compounds with ANO1 block; CHO ClC-1-YFP, iodide influx fluorescence quench; iodide control reads 0, buffer control 100; ratio percent, % at 10 µM; 2,300 tested, under 10 active; AID 652236;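 active means duplicate-mean ratio percent above the mean of iodide-only control wells, which defines zero, plus 5 of their SD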;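 further: higher percent means stronger block of ClC-1 iodide influx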
* marks the source's active call; other numbers are inactive results; i = inactive; . = not tested or not shown. An excerpt weighted towards active compounds, which were near 1.3% of everything screened.

SMILES	ANO1 activ	ANO1 block	DAGLB inhibitor	MT1-MMP act inh	TMEM16A reconf	HEK293 Ca mobil	Parental YFP cnt	ClC-1 rat inh
Nc1cc(S(=O)(=O)N2CCCCC2)ccc1Oc1ccc(Cl)cc1	i	100*	-3	-2	i	i	-1.1	-14
O=C(c1cccc(C(F)(F)F)c1)N1CCC(O)(CS(=O)(=O)Cc2ccccc2)CC1	i	100*	-1	1	i	i	-1.1	-3
O=C(CCSCCC(=O)NCc1ccco1)NCc1ccco1	.	i	.	.	i	i	-0.98	-11
Cc1cc(OCC(=O)Nc2ccc(Br)cc2)cc2c1C(=O)CC(C)(C)O2	i	100*	.	6	22%*	i	-0.78	-24
O=C(CSc1ccc2ccccc2c1)Nc1ccncc1	i	100*	2	3	18%*	i	-0.84	-10
O=S(=O)(Nc1nc2ccccc2nc1Cl)c1ccc2ccccc2c1	i	100*	18	-3	28%*	i	-1	-12
O=[N+]([O-])c1cc(F)cc(F)c1Nc1cc(F)cc(F)c1	i	.	6	4	.	.	.	.
O=C(Nc1ccc(F)cc1)c1ccccc1NS(=O)(=O)N1CCCC1	i	25*	-1	4	28%*	i	-1.2	-6
CCc1ccc(OCC(=O)Nc2ccncc2)cc1	i	i	2	3	.	.	.	.
COc1ccc(C2CC(=O)c3cnc(N4CCN(Cc5ccccc5)CC4)nc3C2)cc1 (stereo not given)	i	25*	-7	3	i	i	-1.1	-5
CCOC(=O)/C(=N/Nc1ccccc1)c1csc(Nc2ccccc2)n1	i	i	-4	10	.	.	.	.
COc1ccc(OC)c(NC(=O)C2(C)CCN2C(=O)C2(c3ccccc3)CCCC2)c1 (stereo not given)	.	.	.	-7	.	.	.	.
CCOC(=O)c1cnc(-n2nc(C)cc2C)nc1Nc1ccc(OC)cc1	i	i	0	12	.	.	.	.
COc1ccc(NC(=O)c2cc(C3CCCCN3C(=O)CCCc3ccccc3)on2)c(C)c1 (stereo not given)	.	.	.	-6	.	.	.	.
CC1CCCCC1NC(=O)Cn1cc([N+](=O)[O-])ccc1=O (stereo not given)	.	.	-1	-2	.	.	.	.
NS(=O)(=O)c1ccc(CCNC(=O)CNCCc2ccccc2)cc1	i	i	-4	1	.	.	.	.
COc1ccccc1NC(=O)C(C)OC(=O)C1CCC(C(C)(C)C)CC1 (stereo not given)	i	100*	-14	1	i	i	-0.93	-4
Cc1ccc(S(=O)(=O)N2CCCOC2CNC(=O)C(=O)NCCCn2ccnc2)cc1 (stereo not given)	i	i	2	-6	.	.	.	.
CCOC(=O)CCc1c(C)c2ccc(OC(C)C(=O)OCC)c(C)c2oc1=O (stereo not given)	i	100*	-7	5	34%*	i	-0.98	-29
CCOC(=O)c1c(NC(=O)CSc2nc3ccccc3o2)sc(C(C)=O)c1C	i	100*	-3	-5	22%*	i	-1.1	-3
CCN1C(=O)/C(=C2/C=Cc3ccccc3N2CC)SC1=S	i	i	25	18	.	.	.	.
CC(=O)Nc1ccc(-c2ccnc3c2CC(C)(C(=O)NCc2ccc(N(C)C)cc2)O3)cc1 (stereo not given)	.	.	.	-1	.	.	.	.
N#CC1=C(N)OC2=C(CCc3ccccc32)C1c1ccccc1Cl (stereo not given)	i	i	-5	1	38%*	i	-1	0
COc1ccc(C(=O)NNC(=S)NC(=O)c2cc(-c3ccccc3)nc3ccccc23)cc1	i	i	10	15	.	.	.	.
Cc1ccc(-c2onc(C)c2C)cc1S(=O)(=O)N1CCOc2ccccc21	i	100*	-13	-8	i	i	-1.2	-6
SMILES	ANO1 activ	ANO1 block	DAGLB inhibitor	MT1-MMP act inh	TMEM16A reconf	HEK293 Ca mobil	Parental YFP cnt	ClC-1 rat inh
CC(SC1CCCC1)C(=O)Nc1ccnn1C(C)C (stereo not given)	i	i	0	4	i	i	-1.1	-2
O=S(=O)(c1ccccc1)N1CCN=C1SCc1c(F)cccc1Cl	i	100*	-7	0	i	i	-1	-4
CCOc1ccc(OCC)c(NC(=O)CCn2c(=O)oc3ccccc32)c1	i	100*	-2	2	i	i	-1	-6
COc1ccccc1NC(=O)Nc1nc(C(N)CC(C)C)cs1 (stereo not given)	.	.	.	0	.	.	.	.
NC(=O)c1ccsc1NC(=O)COC(=O)c1ccccn1	i	.	1	-3	.	.	.	.
O=C(Cn1nc(C(=O)O)c2ccccc2c1=O)Nc1cccc(S(=O)(=O)N2CCCCCC2)c1	i	.	-2	-2	.	.	.	.
CCCN1CCC(C(=O)NC(c2ccc(Cl)cc2)c2ccsc2)CC1 (stereo not given)	.	.	.	1	.	.	.	.
C[C@@H]1CN([C@@H](C)CO)C(=O)c2cccc(NS(C)(=O)=O)c2O[C@H]1CN(C)CC1CCCCC1	i	.	2	3	.	.	.	.
C#CCOCCOCCOCCNc1nc(N2CCN(C(=O)CCCCCCCCCCNC(=O)[C@H]([C@@H](C)CC)n3cc(CCCCN=C(N)N)nn3)CC2)nc(N2CCN(C(=O)CCCCCCCCCCNC(=O)[C@H](CCCCN)n3cc(C[C@@H](C)CC)nn3)CC2)n1	.	i	.	.	.	.	.	.
Clc1ccc2nc(-c3ccccc3)c(CC3CCCCC3)n2c1	.	.	.	1	.	.	.	.
CC(C)C(=O)N1CCC1(C)C(=O)Nc1ccc2[nH]ccc2c1 (stereo not given)	.	.	.	3	.	.	.	.
COc1ccccc1Cc1c(C2CCCCC2)nc2cc(C)c(Br)c(C)n12	.	.	.	0	.	.	.	.
CCS(=O)(=O)Nc1cccc(C2=NN(S(=O)(=O)c3ccccc3)C(c3cccs3)C2)c1 (stereo not given)	i	i	-1	-17	i	i	-0.86	-20
c1ccc(Nc2nc(NCc3ccco3)c3ccccc3n2)cc1	i	25*	0	0	47%*	i	-1.1	-8
C(=C\c1ccccc1)/C=N/N1CCN(c2ccccn2)CC1	i	i	0	-1	.	.	.	.
C[C@@H](NC(=O)c1nc[nH]c1C(=O)NC1CCN(C(=O)OC(C)(C)C)CC1)c1ccccc1	i	.	-4	2	.	.	.	.
CCCCOc1ccc2c(C)cc(=O)oc2c1OCCCC	i	100*	-8	-1	i	i	-1.3	-10
